TNAP act hiacc = increases human TNAP activity under high phosphate acceptor concentration; P05186; purified TNAP, CDP-star luminescence, 1 M DEA, 30 min; stronger effect = higher value; 0 = EDTA background, 1 = DMSO-only activity; activation factor at 20 µM; 200,000 tested, under 10 active;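 active = activation factor at least 2 at 20 µM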
Target sequence (P05186 whole entry, looked up): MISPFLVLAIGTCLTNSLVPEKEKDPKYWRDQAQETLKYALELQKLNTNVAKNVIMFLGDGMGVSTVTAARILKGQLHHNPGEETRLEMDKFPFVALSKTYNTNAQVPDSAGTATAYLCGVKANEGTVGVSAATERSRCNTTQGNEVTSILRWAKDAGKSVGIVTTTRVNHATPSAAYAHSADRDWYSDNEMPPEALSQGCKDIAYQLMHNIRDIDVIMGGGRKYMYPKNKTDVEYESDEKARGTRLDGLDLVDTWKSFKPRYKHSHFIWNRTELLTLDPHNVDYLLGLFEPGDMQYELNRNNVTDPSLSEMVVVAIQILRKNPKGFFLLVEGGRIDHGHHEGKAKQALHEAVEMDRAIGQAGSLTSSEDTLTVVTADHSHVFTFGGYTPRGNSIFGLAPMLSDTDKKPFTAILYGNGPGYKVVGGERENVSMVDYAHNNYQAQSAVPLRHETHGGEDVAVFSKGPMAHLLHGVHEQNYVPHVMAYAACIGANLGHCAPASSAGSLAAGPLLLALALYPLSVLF
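Assay system: human TNAP; Input: enzyme diluted 1/800 final; Reagent: CDP-star luminogenic substrate at 100 µM final; Timing: 30 min, room temperature; Signal: luminescence; Evaluation: TNAP activation factor scaled between EDTA and DMSO control wells.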
CHT PAM = allosterically activates the human high affinity choline transporter | CHT-expressing cells, membrane potential dye, choline EC20; stronger effect = higher value; LV-AA mutant CHT in HEK293 cells | 310,000 compounds, 0.49% hits | Q9GZV3 | B-score at 10 µM;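 active = initial fluorescence not abnormally high and integrated response B-score, plate-corrected, over 3 SD above library mean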
ABCB6 inh MLPCN = blocks the human ABCB6 transporter | K562-ABCB6 porphyrin accumulation, flow cytometry, 1 h; stronger effect = lower value | fluorescence ratio to DMSO, % at 10 µM | 360,000 compounds, 0.19% hits | AID 602162;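 active = fluorescence ratio to DMSO below 75%, the collection mean minus 3 SD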;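 also: signal is porphyrin accumulated inside mitochondria; 100% equals median channel fluorescence of DMSO control wells; lower ratio means ABCB6 inhibition with less porphyrin fluorescence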
CHT block = human CHT choline transport inhibition; Q9GZV3; CHT-expressing cells, membrane potential dye, choline response; stronger effect = lower value; B-score at 10 µM; 310,000 compounds, 0.86% hits;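 active = B-score over 3 SD under the library average, and starting fluorescence ratio not unusually high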;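 also: choline stimulus applied at its EC90 after an EC20 pre-addition; B-score computed on integrated fluorescence ratio after choline addition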
TNAP inh noacc = blocks human TNAP activity with no phosphate acceptor present. P05186. purified TNAP, CDP-star luminescence, 30 min. inhibition, % at 20 µM. 200,000 compounds, 0.26% hits. AID 1012;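 active = tissue-nonspecific alkaline phosphatase inhibition above about 50% at 20 µM in the single-dose screen, limit read from the data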;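 also: 0% = DMSO negative control and 100% = EDTA positive control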
TNAP inh hiacc = blocks human TNAP under high phosphate acceptor concentration; purified TNAP, CDP-star luminescence, 1 M DEA; AID 1135; 200,000 compounds, 0.03% hits; inhibition, % at 20 µM; P05186;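 active = over 50% inhibition of tissue-nonspecific alkaline phosphatase at 20 µM in the single-dose screen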;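 also: plate controls were DMSO wells for no effect and EDTA-quenched wells as full inhibition for full effect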
CHT block conf = human CHT inhibition, confirmatory screen; shares compounds with CHT block; CHT-expressing cells, choline membrane potential dye; LV-to-AA substituted CHT, HEK293 cells; CHT activity remaining % of control (stronger effect = lower value), % at 10 µM; 2,400 compounds, 70% hits; AID 493221;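 active = choline transporter activity left, mean of duplicates at 10 µM, below buffer-only control mean minus 3 SD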;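 also: depolarization triggered by choline at its EC90 following an EC20 pre-addition; 0% = hemicholinium-3 full block and 100% = buffer-only control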
HEK293 MPD ctr = counter-screen for CHT inhibitors: effect in parental HEK293 cells. shares compounds with CHT block. membrane potential dye, choline response; active = decrease or increase beyond buffer ±3SD. membrane potential ratio readout (active if shifted either direction beyond buffer ±3SD; no single direction) at 10 µM. 2,400 compounds, 4% hits. AID 493222;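 also: parental cells lack the transporter so any hit is non-specific; ratio is peak minus trough fluorescence over baseline after EC90 choline challenge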
Starred values were filed as active, the others as inactive; i = inactive; / = no result given. Sampled rows, rich in hits. Any-hit rate of the full collection: about 1.4%.

SMILES	TNAP act hiacc	CHT PAM	ABCB6 inh MLPCN	CHT block	TNAP inh noacc	TNAP inh hiacc	CHT block conf	HEK293 MPD ctr
CCCNC(=O)Cn1c(=O)oc2ccccc21	1	i	102	i	16	3	/	/
CCOC(=O)c1sc(NC(=O)CSc2nc3c(c(=O)n2-c2ccc(C)cc2)SCC3)c(C(=O)OCC)c1C	1	i	97	-7*	0	1	69%*	i
COc1ccc(C(C)=O)cc1CSc1nc2ccccc2c(=O)n1-c1ccccc1	1	i	100	i	-12	-2	/	/
CCN(CC)CCCNC(=O)c1cc(-c2ccc(Cl)c(Cl)c2)on1	1	i	101	-6.7*	-16	-4	31%*	i
O=C(N/N=C/c1sc2ccccc2c1O)c1ccccc1	0.9	i	112	-20*	-35	11	-81%*	-55*
O=C(c1ccc(COc2ccccc2[N+](=O)[O-])o1)N1CCCCCC1	1	i	96	-6.1*	-6	-2	69%*	i
CC1C(c2ccccc2)=Nn2c(=O)n(-c3ccccc3)c(=O)n21 (configuration not stated)	/	/	95	/	/	/	/	/
N=c1c2c(n(Cc3ccc(Br)cc3)c3c1CCC3)CCCC2	1.1	i	95	i	-4	-8	/	/
O=C(NC1CCCCC1)C(c1ccccc1)N(C(=O)c1csnn1)C1CCCC1 (configuration not stated)	/	i	99	i	/	/	/	/
O=C(Nc1ccccc1N1CCN(C(=O)c2ccccc2)CC1)c1ccc([N+](=O)[O-])o1	/	/	107	/	/	/	/	/
CC(C)CC(=O)Nc1ccc2c3c(cccc13)CC2	1	i	98	i	-8	-3	/	/
Cc1ccc(S(=O)(=O)Nc2ccc3cc([N+](=O)[O-])ccc3c2[N+](=O)[O-])cc1	/	/	97	/	/	/	/	/
COc1cc(O)c(C(CC(=O)N2CCN(c3ccccc3)CC2)c2ccc(N(C)C)cc2)c(OC)c1 (configuration not stated)	/	i	99	-11*	/	/	i	i
O=C(COC(=O)c1ccccc1NC(=O)c1ccccc1)c1cccc([N+](=O)[O-])c1	1	i	102	i	1	-2	/	/
CC(C)=CCc1c(O)cc2oc3c(CC=C(C)C)c(O)c(O)c(CC=C(C)C)c3c(=O)c2c1O	/	i	90	-6.5*	/	/	i	i
COc1ccc(N(CC(=O)Nc2ccccc2C(=O)NCCc2ccccc2)S(C)(=O)=O)cc1OC	1	i	97	i	-8	-1	/	/
COc1ccc(/C=C/C(=O)NC2CCCCCCC2)cc1S(=O)(=O)N1CCOCC1	1	i	98	-7.6*	-5	2	20%*	i
COCCCNC(=O)c1ccc(N2CCCC2)c(NS(=O)(=O)c2ccc(C)cc2)c1	1.1	i	96	i	-12	-8	/	/
O=S(=O)(NC1CCN(Cc2ccccc2)CC1)c1ccc2ccccc2c1	1	i	104	-5.7*	-1	0	i	i
O=C1CCN(CCc2ccccc2)CCN1CCSc1ccccc1	/	i	99	-5*	/	/	50%*	i
C=CCN(CC=C)S(=O)(=O)c1ccc2nc(NC(=O)C(C)C)sc2c1	1.1	i	97	-7.3*	-8	-6	43%*	i
CCCN(CCC)C(=O)C(c1ccccc1)C1(O)CCCCC1 (configuration not stated)	/	/	99	/	/	/	/	/
Cc1cccc2cc(CN(Cc3ccco3)C(=O)NC3CCCCC3)c(=O)[nH]c12	1	i	80	i	-3	1	/	/
O=C(Nc1nc(-c2cccs2)c(C(=O)C(F)(F)F)s1)c1ccco1	1.1	i	101	-5.2*	-8	-6	i	i
Cc1cccc(C(=O)NNC2=C(C(=O)C(F)(F)F)CCC2)c1O	1	i	103	-7.9*	7	0	37%*	i

Bioassay records from PubChem BioAssay.
